The source made the active and inactive calls. The rule behind the calls is not given here.
Columns and labels:
[1] = target: Human immunodeficiency virus type 1 integrase (Human immunodeficiency virus 1) (UniProt Q7ZJM1); assay: (§1) Inhibition of HIV-1 integrase expressed in Escherichia coli using [32P]-labeled U5B/U5A DNA as substrate assessed as inhibition of 3'-processing reaction after 2 hrs by PAGE analysis in presence of Mg2+
Summary of the method: (§2)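 3'-Processing: 32P-labeled U5B/U5A (3 nM) with IN (100 nM) in buffer A (20 mM HEPES pH 7.2, 7.5 mM MgCl2 or MnCl2, 1 mM DTT), increasing inhibitor, 37°C, 2 h; stopped with EDTA solution, phenol–chloroform extracted, ethanol precipitated, resolved on denaturing 20% PAGE, phosphorimager-quantified.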

[2] = target: Human immunodeficiency virus type 1 integrase (Human immunodeficiency virus 1) (UniProt Q7ZJM1); assay: Inhibition of HIV-1 integrase expressed in Escherichia coli using [32P]-labeled U5B/U5A DNA as substrate assessed as inhibition of 3'-processing reaction up to 250 uM after 2 hrs by PAGE analysis in presence of Mg2+; summary of the method: as §2
[3] = target: T1, Human immunodeficiency virus type 1 integrase (Human immunodeficiency virus 1, UniProt Q7ZJM1); assay: as §1; summary of the method: as §2
[4] = target: T1, Human immunodeficiency virus type 1 integrase; assay: Displacement of [32P]-labeled U5B/U5A DNA from HIV-1 integrase expressed in Escherichia coli in presence of Mn2+
Summary of the method: (§3)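 DRaCALA binding: 32P-labeled U5B/U5A (3 nM) with IN in buffer A (20 mM HEPES pH 7.2, 7.5 mM MgCl2 or MnCl2, 1 mM DTT), compound 0–500 μM, 25°C for 20 min; mixture spotted on nitrocellulose membrane, bound DNA quantified by phosphorimaging.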

[5] = target: T1, Human immunodeficiency virus type 1 integrase; assay: Inhibition of HIV-1 integrase expressed in Escherichia coli using [32P]-labeled U5B/U5A DNA as substrate assessed as inhibition of 3'-processing reaction after 2 hrs by PAGE analysis in presence of Mn2+; summary of the method: as §2
[6] = target: T1, Human immunodeficiency virus type 1 integrase; assay: Inhibition of HIV-1 integrase expressed in Escherichia coli using [32P]-labeled U5B-2/U5A DNA as substrate assessed as inhibition of strand transfer reaction after 2 hrs by PAGE analysis in presence of Mg2+
Summary of the method: (§4)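 Strand transfer: 32P-labeled U5B-2/U5A duplex (10 nM) with IN (100 nM) in buffer A (20 mM HEPES pH 7.2, 7.5 mM MgCl2 or MnCl2, 1 mM DTT), increasing inhibitor, 37°C, 2 h. EDTA-containing stop solution, phenol–chloroform extraction, ethanol precipitation, denaturing 20% PAGE, phosphorimager quantification of reaction efficiency.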

[7] = target: T1, Human immunodeficiency virus type 1 integrase; assay: Displacement of [32P]-labeled U5B/U5A DNA from HIV-1 integrase expressed in Escherichia coli in presence of Mg2+; summary of the method: as §3
[8] = target: T1, Human immunodeficiency virus type 1 integrase; assay: Inhibition of HIV-1 integrase expressed in Escherichia coli using [32P]-labeled U5B-2/U5A DNA as substrate assessed as inhibition of strand transfer reaction after 2 hrs by PAGE analysis in presence of Mn2+; summary of the method: as §4
[9] = target: T1, Human immunodeficiency virus type 1 integrase; assay: Inhibition of HIV-1 GST-tagged integrase-His6-tagged LEDGF complex expressed in Escherichia coli BL21(DE3) using [32P]-labeled U5B/U5A DNA as substrate assessed as inhibition of 3'-processing reaction after 2 hrs by PAGE analysis in presence of Mg2+
Summary of the method: (§5)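 IN/LEDGF complex (IN combined with 50 nM LEDGF) processing 32P-labeled U5B/U5A (3 nM) in buffer A (20 mM HEPES pH 7.2, 7.5 mM MgCl2 or MnCl2, 1 mM DTT) with increasing inhibitor, 37°C, 2 h; products separated by denaturing 20% PAGE and quantified by phosphorimaging.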

[10] = target: T1, Human immunodeficiency virus type 1 integrase; assay: Inhibition of HIV-1 GST-tagged integrase-His6-tagged LEDGF complex expressed in Escherichia coli BL21(DE3) using [32P]-labeled U5B/U5A DNA as substrate assessed as inhibition of 3'-processing reaction after 2 hrs by PAGE analysis in presence of Mn2+; summary of the method: as §5
[11] = target: Human immunodeficiency virus type 1 integrase (Human immunodeficiency virus 1, UniProt Q7ZJM1, N155H); assay: Inhibition of HIV-1 integrase N155H mutant expressed in Escherichia coli using [32P]-labeled U5B/U5A DNA as substrate assessed as inhibition of 3'-processing reaction after 2 hrs by PAGE analysis in presence of Mg2+
Summary of the method: (§6)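 3'-processing: 32P-labelled U5B/U5A duplex mimicking the HIV-1 U5 LTR end (3 nM) incubated with integrase (100 nM) in 20 mM HEPES pH 7.2, 7.5 mM MgCl2, 1 mM DTT, with increasing inhibitor concentrations, 37°C, 2 h. Stopped with EDTA, phenol-chloroform extracted, ethanol precipitated. Products resolved on denaturing 20% PAGE, phosphorimaged, reaction efficiency quantified.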

[12] = target: Human immunodeficiency virus type 1 integrase (Human immunodeficiency virus 1, UniProt Q7ZJM1, G140S); assay: Inhibition of HIV-1 integrase G140S mutant expressed in Escherichia coli using [32P]-labeled U5B/U5A DNA as substrate assessed as inhibition of 3'-processing reaction after 2 hrs by PAGE analysis in presence of Mg2+; summary of the method: as §6
[13] = target: T1, Human immunodeficiency virus type 1 integrase; assay: Competitive inhibition of HIV-1 integrase expressed in Escherichia coli using [32P]-labeled U5B/U5A DNA as substrate after 1 hr by double-reciprocal plot analysis in presence of Mg2+
Summary of the method: (§7)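 Kinetics: IN (100 nM) incubated with 32P-labeled U5B/U5A (2.5–12.5 nM) plus inhibitor (0–39 μM or 0–15 μM, depending on compound) in buffer A (20 mM HEPES pH 7.2, 7.5 mM MgCl2 or MnCl2, 1 mM DTT), 1 h, 37°C. Initial 3'-processing rate vs substrate concentration at varied inhibitor levels plotted double-reciprocally; Km and KI calculated from the fitted inhibition model.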

[14] = target: Human immunodeficiency virus type 1 integrase (Human immunodeficiency virus 1, UniProt Q7ZJM1, E138K); assay: Inhibition of HIV-1 integrase E138K mutant expressed in Escherichia coli using [32P]-labeled U5B/U5A DNA as substrate assessed as inhibition of 3'-processing reaction after 2 hrs by PAGE analysis in presence of Mg2+; summary of the method: as §6
[15] = target: Human immunodeficiency virus type 1 integrase (Human immunodeficiency virus 1, UniProt Q7ZJM1, E92Q); assay: Inhibition of HIV-1 integrase E92Q mutant expressed in Escherichia coli using [32P]-labeled U5B/U5A DNA as substrate assessed as inhibition of 3'-processing reaction after 2 hrs by PAGE analysis in presence of Mg2+; summary of the method: as §6
[16] = target: T1, Human immunodeficiency virus type 1 integrase; assay: Non-competitive inhibition of HIV-1 integrase expressed in Escherichia coli using [32P]-labeled U5B/U5A DNA as substrate after 1 hr by double-reciprocal plot analysis in presence of Mn2+; summary of the method: as §7
[17] = target: T1, Human immunodeficiency virus type 1 integrase; assay: Non-competitive inhibition of HIV-1 integrase expressed in Escherichia coli using [32P]-labeled U5B/U5A DNA as substrate after 1 hr by double-reciprocal plot analysis in presence of Mg2+; summary of the method: as §7
[18] = target: Human immunodeficiency virus type 1 integrase (Human immunodeficiency virus 1) (UniProt Q7ZJM1); assay: Ratio of IC50 for HIV-1 integrase-mediated 3'-processing reaction in presence of Mg2+ to IC50 for HIV-1 integrase-mediated strand transfer reaction in presence of Mg2+
[19] = target: Human immunodeficiency virus type 1 integrase (Human immunodeficiency virus 1) (UniProt Q7ZJM1); assay: Inhibition of HIV-1 integrase expressed in Escherichia coli using [32P]-labeled U5B/U5A DNA as substrate assessed as inhibition of 3'-processing reaction up to 500 uM after 2 hrs by PAGE analysis in presence of Mg2+; summary of the method: as §6

Chain of Human immunodeficiency virus type 1 integrase (Human immunodeficiency virus 1) (Q7ZJM1 as listed by the source): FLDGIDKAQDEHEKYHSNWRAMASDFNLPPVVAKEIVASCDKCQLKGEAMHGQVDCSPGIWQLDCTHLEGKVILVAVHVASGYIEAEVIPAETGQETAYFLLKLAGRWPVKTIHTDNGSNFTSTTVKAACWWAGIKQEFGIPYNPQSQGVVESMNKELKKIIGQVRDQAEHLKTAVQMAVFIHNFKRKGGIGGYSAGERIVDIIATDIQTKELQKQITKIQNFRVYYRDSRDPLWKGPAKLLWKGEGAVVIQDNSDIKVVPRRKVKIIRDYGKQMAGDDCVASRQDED
T1 sequence (Q7ZJM1 whole entry): as the sequence (Q7ZJM1 as listed by the source) above
Chain of Human immunodeficiency virus type 1 integrase (Human immunodeficiency virus 1, UniProt Q7ZJM1, N155H) (Q7ZJM1 entry or part of it N155H): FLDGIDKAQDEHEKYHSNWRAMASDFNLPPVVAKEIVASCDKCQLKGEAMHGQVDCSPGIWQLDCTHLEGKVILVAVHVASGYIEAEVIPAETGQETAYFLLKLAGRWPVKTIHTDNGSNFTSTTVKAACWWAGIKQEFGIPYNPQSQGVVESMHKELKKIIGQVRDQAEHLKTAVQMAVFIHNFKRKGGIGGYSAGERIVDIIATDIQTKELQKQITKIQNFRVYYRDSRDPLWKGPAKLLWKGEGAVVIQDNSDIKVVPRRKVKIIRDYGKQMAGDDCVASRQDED
Chain of Human immunodeficiency virus type 1 integrase (Human immunodeficiency virus 1, UniProt Q7ZJM1, G140S) (Q7ZJM1 entry or part of it G140S): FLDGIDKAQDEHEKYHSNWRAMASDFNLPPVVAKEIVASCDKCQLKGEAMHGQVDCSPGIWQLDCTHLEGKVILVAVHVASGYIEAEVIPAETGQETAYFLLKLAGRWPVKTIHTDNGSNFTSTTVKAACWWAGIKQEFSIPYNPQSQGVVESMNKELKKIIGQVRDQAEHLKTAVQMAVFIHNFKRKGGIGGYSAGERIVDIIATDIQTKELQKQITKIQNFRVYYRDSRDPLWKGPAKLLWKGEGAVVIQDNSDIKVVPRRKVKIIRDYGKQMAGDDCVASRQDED
Chain of Human immunodeficiency virus type 1 integrase (Human immunodeficiency virus 1, UniProt Q7ZJM1, E92Q) (Q7ZJM1 entry or part of it E92Q): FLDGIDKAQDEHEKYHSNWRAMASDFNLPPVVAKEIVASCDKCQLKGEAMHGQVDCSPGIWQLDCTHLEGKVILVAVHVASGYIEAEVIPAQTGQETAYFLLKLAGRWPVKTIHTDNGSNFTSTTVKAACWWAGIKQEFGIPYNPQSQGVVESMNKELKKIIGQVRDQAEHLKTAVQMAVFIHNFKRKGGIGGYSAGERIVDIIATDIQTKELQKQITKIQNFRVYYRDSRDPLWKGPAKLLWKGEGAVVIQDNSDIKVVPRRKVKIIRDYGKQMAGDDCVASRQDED
Chain of Human immunodeficiency virus type 1 integrase (Human immunodeficiency virus 1, UniProt Q7ZJM1, E138K) (Q7ZJM1 entry or part of it E138K): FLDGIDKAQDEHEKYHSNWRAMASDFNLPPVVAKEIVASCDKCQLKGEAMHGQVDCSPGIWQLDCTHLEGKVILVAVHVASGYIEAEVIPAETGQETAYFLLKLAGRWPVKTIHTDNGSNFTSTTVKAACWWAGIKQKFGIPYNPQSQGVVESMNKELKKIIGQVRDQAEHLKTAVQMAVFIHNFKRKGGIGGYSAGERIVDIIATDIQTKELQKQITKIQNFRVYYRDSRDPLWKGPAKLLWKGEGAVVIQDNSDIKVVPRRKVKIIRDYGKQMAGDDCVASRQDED

For `O=P(O)(O)C(CNc1ccc(I)cc1)P(=O)(O)O`, the inhibition [1] was “inactive”.
With `O=P(O)(O)C(O)(CCCCc1ccccc1)P(=O)(O)O` the inhibition [2] was “inactive”.
`NC(C[n+]1ccccc1)(P(=O)(O)O)P(=O)(O)O` was tested, and the inhibition [2] was “inactive”.
For `NC(Cc1ccccc1)(P(=O)(O)O)P(=O)(O)O`, the inhibition [2] was “inactive”.
For `CCc1cccc[n+]1CC(O)(P(=O)(O)O)P(=O)(O)O`, the inhibition [2] was “inactive”.
In the case of `O=P(O)(O)C(CNCCc1ccccc1)P(=O)(O)O`, the inhibition [1] is reported as “inactive”.
For `O=P(O)(O)C(Cc1ccc(Cl)c(Cl)c1)(Cc1ccc(Cl)c(Cl)c1)P(=O)(O)O`, the IC50 [3] was 20 µM, the IC50 [4] was > 500 µM and the IC50 [5] was 0.8 µM. For the same molecule, the IC50 [6] was 16 µM, the IC50 [7] was 100 µM and the IC50 [8] was 0.8 µM.
With `O=P(O)(O)C(O)(Cc1ccc(Cl)c(Cl)c1)P(=O)(O)O` the IC50 [9] was > 250 µM, the IC50 [3] was 35 µM and the IC50 [4] was > 500 µM. It also gave an IC50 [10] of 4.5 µM, an IC50 [5] of 5 µM and an IC50 [11] of 35 µM. For the same molecule, the IC50 [6] was 45 µM, the IC50 [12] was 35 µM and the Ki [13] was 38 µM. It also gave an IC50 [14] of 35 µM, an IC50 [15] of 35 µM and a Ki [16] of 4400 nM. It also gave an IC50 [7] of 150 µM and an IC50 [8] of 4 µM.
With `O=P(O)(O)C(O)(Cc1ccccc1)P(=O)(O)O` the inhibition [2] was “inactive”.
For `O=P(O)(O)C(O)(C[n+]1cccc(O)c1)P(=O)(O)O`, the inhibition [2] was “inactive”.
`O=P(O)(O)C(Cc1ccc(Cl)c(Cl)c1)P(=O)(O)O` was tested, and the IC50 [9] was > 250 µM, the IC50 [3] was 30 µM and the IC50 [4] was > 500 µM. The IC50 [10] was 6 µM, the IC50 [5] was 5 µM and the IC50 [6] was 30 µM. The IC50 [7] was 130 µM and the IC50 [8] was 5 µM.
With `NC(Cc1ccc(Cl)c(Cl)c1)(P(=O)(O)O)P(=O)(O)O` the IC50 [9] was 7 µM, the IC50 [3] was 7 µM and the IC50 [4] was > 500 µM. It also gave an IC50 [10] of 2 µM, an IC50 [5] of 2 µM and an IC50 [11] of 7 µM. The IC50 [6] was 3 µM, the IC50 [12] was 7 µM and the Ki [17] was 2000 nM. It also gave a Ratio IC50 [18] of 2, an IC50 [14] of 7 µM and an IC50 [15] of 7 µM. The Ki [16] was 1000 nM, the IC50 [7] was > 256 µM and the IC50 [8] was 2 µM.
`O=P(O)(O)Cc1ccc(Cl)c(Cl)c1` was tested, and the inhibition [19] was “inactive”.
`O=P(O)(O)C(O)(C[n+]1ccccc1)P(=O)(O)O` was tested, and the inhibition [2] was “inactive”.
For `O=P(O)(O)C(CNc1ccccc1)P(=O)(O)O`, the inhibition [1] was “inactive”.
`O=P(O)(O)C(O)(C[n+]1ccc(-c2ccccc2)cc1)P(=O)(O)O` was tested, and the inhibition [2] was “inactive”.
For `O=C(O)Cc1ccc(Cl)c(Cl)c1`, the inhibition [19] was “inactive”.
For `O=P(O)(O)C(O)(CCc1ccccc1)P(=O)(O)O`, the inhibition [2] was “inactive”.
In the case of `O=P(O)(O)C(O)(Cc1ccc(Cl)cc1)P(=O)(O)O`, the IC50 [9] is reported as > 250 µM, the IC50 [3] is reported as 20 µM and the IC50 [4] is reported as > 500 µM. For the same molecule, the IC50 [10] was 8 µM, the IC50 [5] was 5 µM and the IC50 [6] was 42 µM. The IC50 [7] was 70 µM and the IC50 [8] was 6 µM.

Reference: ChEMBL document CHEMBL3112550, “Specific features of HIV-1 integrase inhibition by bisphosphonate derivatives” (Eur J Med Chem, 2014)
